In ChEMBL document CHEMBL3525945, “Metabolic switching of BILR 355 in the presence of ritonavir. II. Uncovering novel contributions by gut bacteria and aldehyde oxidase” (Drug Metab Dispos, 2012):

Tests used:
[1] = molecular target: Cytochrome P450 2C9 (Homo sapiens, UniProt P11712); experiment: Activity at recombinant CYP2C9 (unknown origin) expressed in baculovirus-infected insect cells assessed as enzyme-mediated drug depletion at 1 to 10 uM by LC-MS/MS analysis in presence of NADPH; assay type: ADME
Chain of Cytochrome P450 2C9 (P11712 whole entry): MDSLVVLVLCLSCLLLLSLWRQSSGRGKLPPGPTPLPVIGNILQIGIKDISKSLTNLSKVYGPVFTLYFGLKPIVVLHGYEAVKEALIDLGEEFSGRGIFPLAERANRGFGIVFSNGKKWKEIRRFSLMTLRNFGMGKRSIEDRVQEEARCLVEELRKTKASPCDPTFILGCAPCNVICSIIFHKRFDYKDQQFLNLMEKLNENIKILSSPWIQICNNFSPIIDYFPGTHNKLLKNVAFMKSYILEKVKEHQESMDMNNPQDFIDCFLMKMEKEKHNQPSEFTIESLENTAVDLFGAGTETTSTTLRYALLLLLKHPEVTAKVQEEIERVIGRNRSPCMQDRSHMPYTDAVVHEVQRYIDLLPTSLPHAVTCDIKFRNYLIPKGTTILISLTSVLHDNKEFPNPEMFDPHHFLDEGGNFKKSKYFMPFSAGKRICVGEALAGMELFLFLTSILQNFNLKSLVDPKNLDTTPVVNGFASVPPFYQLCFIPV
Procedure, shortened: (§1)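 BILR 402 (1 or 10 μM) with baculovirus/insect-cell recombinant CYPs, levels scaled to average liver content (1A2 2, 2A6 1, 2B6 0.1, 2C9 1.5, 2C19 1.5, 2D6 0.3, 3A4 5 pmol/mL). Buffer 0.1 M potassium phosphate, 5 mM MgCl2, pH 7.4; 2.5 mM NADPH; 37 °C. Non-transfected insect microsomes served as controls. Aliquots taken 0.5–30 min and acetonitrile-quenched; depletion measured by LC-MS/MS with isotope-labelled internal standard.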

[2] = molecular target: T1, Cytochrome P450 1A2 (Homo sapiens, UniProt P05177); experiment: Activity at recombinant CYP1A2 (unknown origin) expressed in baculovirus-infected insect cells assessed as enzyme-mediated drug depletion at 1 to 10 uM by LC-MS/MS analysis in presence of NADPH; assay type: ADME; procedure, shortened: as §1
T1 sequence (P05177 whole entry): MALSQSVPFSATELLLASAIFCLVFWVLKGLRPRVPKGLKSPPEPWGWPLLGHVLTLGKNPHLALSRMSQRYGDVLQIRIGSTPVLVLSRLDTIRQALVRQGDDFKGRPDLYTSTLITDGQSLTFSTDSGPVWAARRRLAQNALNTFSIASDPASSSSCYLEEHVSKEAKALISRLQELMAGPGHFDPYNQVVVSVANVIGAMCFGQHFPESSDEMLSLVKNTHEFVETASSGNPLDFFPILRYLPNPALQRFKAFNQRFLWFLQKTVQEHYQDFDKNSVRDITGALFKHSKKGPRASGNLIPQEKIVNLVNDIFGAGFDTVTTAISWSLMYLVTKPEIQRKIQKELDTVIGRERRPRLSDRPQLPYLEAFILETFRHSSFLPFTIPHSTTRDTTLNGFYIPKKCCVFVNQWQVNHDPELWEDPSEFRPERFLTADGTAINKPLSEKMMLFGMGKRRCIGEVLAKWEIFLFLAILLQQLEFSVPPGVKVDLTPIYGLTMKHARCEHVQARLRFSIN

Drug metabolism [1]: metabolite_not_detected | Drug metabolism [2]: metabolite_not_detected
Compound: CCN1c2ncc(CCOc3ccnc4ccccc34)cc2C(=O)N(C)c2cccnc21
